Experiments:
Homo sapiens [1] = organism: Homo sapiens; experiment: Selectivity for human A2B receptor over human A2A receptor
Adenosine receptor A1 = target: T1, Adenosine receptor A1 (Homo sapiens, UniProt P30542); experiment: Displacement of [3H]-CPX from human A1 receptor expressed in CHO cell membranes
T1 sequence (P30542 whole entry): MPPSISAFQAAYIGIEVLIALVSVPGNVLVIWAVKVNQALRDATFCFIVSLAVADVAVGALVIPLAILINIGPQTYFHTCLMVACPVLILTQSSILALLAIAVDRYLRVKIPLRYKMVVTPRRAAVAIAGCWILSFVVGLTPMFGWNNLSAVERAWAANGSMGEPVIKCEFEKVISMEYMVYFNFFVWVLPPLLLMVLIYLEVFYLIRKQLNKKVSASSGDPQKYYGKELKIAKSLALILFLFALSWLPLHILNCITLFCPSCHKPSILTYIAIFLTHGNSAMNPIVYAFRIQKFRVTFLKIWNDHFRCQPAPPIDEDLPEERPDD
Summary of the method: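 Competitive binding on membranes prepared from A1-expressing CHO cells, radioligand 3H-CPX at 0.5 nM.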

Adenosine receptor A3 = target: T2, Adenosine receptor A3 (Homo sapiens, UniProt P0DMS8); experiment: Displacement of [125I]-AB-MECA from human A3 receptor expressed in CHO cells; assay type: cell-based
T2 sequence (P0DMS8 whole entry): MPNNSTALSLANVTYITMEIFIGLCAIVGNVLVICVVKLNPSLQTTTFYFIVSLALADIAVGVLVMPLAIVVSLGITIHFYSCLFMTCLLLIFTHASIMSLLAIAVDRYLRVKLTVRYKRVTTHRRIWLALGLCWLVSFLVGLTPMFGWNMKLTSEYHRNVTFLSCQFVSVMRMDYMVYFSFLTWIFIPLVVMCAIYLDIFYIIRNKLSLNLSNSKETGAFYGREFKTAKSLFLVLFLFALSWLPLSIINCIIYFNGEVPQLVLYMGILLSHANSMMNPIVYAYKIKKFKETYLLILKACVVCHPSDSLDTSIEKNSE
Summary of the method: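 A3 binding: competition for sites labeled by 125I-AB-MECA using CHO cells expressing the A3 receptor.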

Homo sapiens [2] = organism: Homo sapiens; experiment: Selectivity for human A2B receptor over human A1 receptor
Adenosine receptor A2b = target: T3, Adenosine receptor A2b (Homo sapiens, UniProt P29275); experiment: Displacement of [3H]-ZM241385 from human A2B receptor expressed in HEK293 cell membranes
T3 sequence (P29275 whole entry): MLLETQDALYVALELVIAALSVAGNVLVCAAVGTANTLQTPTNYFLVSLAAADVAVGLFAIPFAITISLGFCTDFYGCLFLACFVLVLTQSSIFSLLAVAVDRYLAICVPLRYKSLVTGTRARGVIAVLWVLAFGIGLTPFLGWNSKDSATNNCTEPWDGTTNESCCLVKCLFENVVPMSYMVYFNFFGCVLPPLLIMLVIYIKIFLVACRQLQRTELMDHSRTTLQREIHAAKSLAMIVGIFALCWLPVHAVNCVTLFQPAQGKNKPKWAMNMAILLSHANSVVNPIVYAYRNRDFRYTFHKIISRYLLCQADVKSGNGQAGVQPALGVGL
Summary of the method: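 Membranes from HEK cells expressing A2B; binding sites labeled with 3H-ZM241385 at 14 nM and displaced competitively.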

Adenosine receptor A2a = Adenosine receptor A2a (Homo sapiens, UniProt P29274); experiment: Displacement of [3H]ZM241385 from human A2A receptor expressed in HEK293 cell membranes
Adenosine receptor A2a, sequence (P29274 whole entry): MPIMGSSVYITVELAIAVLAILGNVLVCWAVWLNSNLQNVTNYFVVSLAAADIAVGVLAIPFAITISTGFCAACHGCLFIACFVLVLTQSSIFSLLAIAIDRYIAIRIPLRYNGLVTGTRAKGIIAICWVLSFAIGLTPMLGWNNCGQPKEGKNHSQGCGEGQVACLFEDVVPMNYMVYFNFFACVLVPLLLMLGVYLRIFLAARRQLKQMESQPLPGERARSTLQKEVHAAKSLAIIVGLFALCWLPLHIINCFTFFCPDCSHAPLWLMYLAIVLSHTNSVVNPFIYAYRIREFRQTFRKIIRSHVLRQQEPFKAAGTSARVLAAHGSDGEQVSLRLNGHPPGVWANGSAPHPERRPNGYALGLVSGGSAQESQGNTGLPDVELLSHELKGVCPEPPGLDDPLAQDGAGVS
Summary of the method: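 A2A affinity by competition with 3H-ZM241385 (2 nM) for binding sites in membranes from HEK-A2A cells.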

Homo sapiens [3] = organism: Homo sapiens; experiment: Selectivity for human A2B receptor over human A3 receptor

| Compound | Ratio Ki (Homo sapiens [1]) | Ki (Adenosine receptor A1) | Ki (Adenosine receptor A3) | Ratio Ki (Homo sapiens [2]) | Ki (Adenosine receptor A2b) | Ki (Adenosine receptor A2a) | Ratio Ki (Homo sapiens [3]) |
| --- | --- | --- | --- | --- | --- | --- | --- |
| CCCn1c(=O)[nH]c2nc(-c3cnn(Cc4noc(-c5ccccc5)n4)c3)[nH]c2c1=O | > 300 | 3500 nM | > 9000 nM | 200 | 15 nM | > 5000 nM | > 600 |
| CCn1c(=O)[nH]c2nc(-c3cnn(Cc4ccccc4)c3)[nH]c2c1=O | 100 | 5600 nM | 1500 nM | 150 | 37 nM | 3800 nM | 40 |
| CCCn1c(=O)c2[nH]c(-c3cnn(Cc4cccc(F)c4)c3)nc2n(CCC)c1=O | 18 |  | 58 nM | 13 |  |  | 4 |
| CCCn1c(=O)c2[nH]c(-c3cnn(Cc4noc(-c5ccccc5)n4)c3)nc2n(CCC)c1=O | 85 |  |  | 50 |  |  | 30 |
| CC(C)Cn1c(=O)[nH]c2nc(-c3cnn(Cc4noc(-c5ccc(C(F)(F)F)cc5)n4)c3)[nH]c2c1=O | > 350 | > 6000 nM | > 9000 nM | > 400 | 14 nM | > 5000 nM | > 650 |
| CCCn1c(=O)c2[nH]c(-c3cnn(Cc4cccc(C(F)(F)F)c4)c3)nc2n(CCC)c1=O | 27 | 160 nM | 140 nM | 12 |  |  | 10 |
| CCCn1c(=O)[nH]c2nc(-c3cnn(Cc4noc(-c5ccc(C(F)(F)F)cc5)n4)c3)[nH]c2c1=O | > 300 | 1400 nM | > 9000 nM | 90 | 15 nM | > 5000 nM | > 600 |
| Cn1c(=O)[nH]c(=O)c2[nH]c(-c3cnn(Cc4ccccc4)c3)nc21 |  |  |  |  | > 6000 nM |  |  |
| O=c1[nH]c2nc(-c3cnn(Cc4cc(-c5ccc(C(F)(F)F)cc5)on4)c3)[nH]c2c(=O)n1CC1CC1 | > 300 | > 6000 nM | > 9000 nM | > 400 | 15 nM | > 5000 nM | > 600 |
| CCn1c(=O)[nH]c2nc(-c3cnn(Cc4cccc(F)c4)c3)[nH]c2c1=O | > 70 | > 6000 nM | 2120 nM | > 80 | 73 nM | > 5000 nM | 30 |
| CC(C)Cn1c(=O)[nH]c2nc(-c3cnn(Cc4ccccc4)c3)[nH]c2c1=O | > 380 | > 6000 nM | 1100 nM | > 460 | 13 nM | > 5000 nM | 90 |
| CCCCn1c(=O)[nH]c2nc(-c3cnn(Cc4cccc(C(F)(F)F)c4)c3)[nH]c2c1=O | > 170 | > 6000 nM | > 9000 nM | > 200 | 30 nM | > 5000 nM | > 300 |
| CCCn1c(=O)c2[nH]c(-c3cnn(Cc4cc(-c5ccccc5)on4)c3)nc2n(CCC)c1=O | 30 |  |  | 110 |  |  | 130 |
| CCCCn1c(=O)[nH]c2nc(-c3cnn(Cc4ccccc4)c3)[nH]c2c1=O | 100 | 5100 nM | 110 nM | 150 | 34 nM | 3400 nM | 3 |
| CC(C)Cn1c(=O)[nH]c2nc(-c3cnn(Cc4cc(-c5ccccc5)on4)c3)[nH]c2c1=O | > 410 | > 6000 nM | > 9000 nM | > 500 | 12 nM | > 5000 nM | > 750 |
| CC(C)Cn1c(=O)[nH]c2nc(-c3cnn(Cc4cccc(C(F)(F)F)c4)c3)[nH]c2c1=O | > 180 | > 6000 nM | > 9000 nM | > 210 | 28 nM | > 5000 nM | > 320 |
| CCn1c(=O)[nH]c(=O)c2[nH]c(-c3cnn(Cc4ccccc4)c3)nc21 |  |  |  |  | > 6000 nM |  |  |
| CC(C)Cn1c(=O)[nH]c(=O)c2[nH]c(-c3cnn(Cc4ccccc4)c3)nc21 |  |  |  |  | > 6000 nM |  |  |
| O=c1[nH]c(=O)n(Cc2ccccc2)c2nc(-c3cnn(Cc4ccccc4)c3)[nH]c12 |  |  |  |  | > 6000 nM |  |  |
| CCCn1c(=O)[nH]c2nc(-c3cnn(Cc4ccccc4)c3)[nH]c2c1=O | > 380 | 1600 nM | 120 nM | 120 | 13 nM | > 5000 nM | 10 |
| O=c1[nH]c2nc(-c3cnn(Cc4ccccc4)c3)[nH]c2c(=O)n1Cc1ccccc1 |  |  |  |  | > 6000 nM |  |  |
| O=c1[nH]c2nc(-c3cnn(Cc4cccc(C(F)(F)F)c4)c3)[nH]c2c(=O)n1CC1CC1 | > 1600 | > 6000 nM | 1000 nM | > 2000 | 3 nM | > 5000 nM | 300 |
| CCCn1c(=O)[nH]c2nc(-c3cnn(Cc4noc(-c5ccc(Cl)cc5)n4)c3)[nH]c2c1=O | > 700 | > 6000 nM | > 9000 nM | > 850 | 7 nM | > 5000 nM | > 1280 |
| CCCn1c(=O)[nH]c2nc(-c3cnn(Cc4cc(-c5ccc(Cl)cc5)on4)c3)[nH]c2c1=O | > 30 | > 6000 nM |  | > 30 | 170 nM | > 5000 nM |  |
| O=c1[nH]c2nc(-c3cnn(Cc4ccccc4)c3)[nH]c2c(=O)n1CC1CC1 | 460 | 3290 nM | 180 nM | 550 | 6 nM | 2760 nM | 30 |
| CCCCn1c(=O)[nH]c(=O)c2[nH]c(-c3cnn(Cc4ccccc4)c3)nc21 |  |  |  |  | > 6000 nM |  |  |
| CCCn1c(=O)c2[nH]c(-c3cnn(Cc4ccccc4)c3)nc2n(CCC)c1=O | 26 |  |  | 7 |  |  | 16 |
| O=c1[nH]c2nc(-c3cnn(Cc4cccc(F)c4)c3)[nH]c2c(=O)n1CC1CC1 | 20 | 210 nM |  | 42 | 5 nM | 100 nM |  |
| CCCn1c(=O)[nH]c(=O)c2[nH]c(-c3cnn(Cc4ccccc4)c3)nc21 |  |  |  |  | > 6000 nM |  |  |
